Calls of active or inactive are those of the source. The calls are words filed in the database; no cut-off is given here.
Legend:
[1] = system: MDA-MB-231; assay: Growth inhibition of human MDA-MB-231 cells; assay type: functional
In short: (§1)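 NCI 60 cancer cell line screen run per the Developmental Therapeutics Program protocol. Dose–response curves were plotted against log10 drug concentration for each cell line within its subpanel, and mean graph midpoint values were calculated.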

[2] = Growth inhibition of human Hs 578T cells; assay type: functional; in short: as §1
[3] = molecular target: Telomerase reverse transcriptase (Homo sapiens) (UniProt O14746); assay: Inhibition of telomerase in human H1299 cells up to 100 uM by TRAP assay; assay type: cell-based
In short: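 PCR-based telomeric repeat amplification protocol (TRAP). The telomerase source was total lysate of H1299 lung cancer cells, with protein measured against BSA standards. Controls were extract without inhibitor and RNase A-treated extract.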

[4] = system: EKVX; assay: Antiproliferative activity against human EKVX cells assessed as cell growth at 10 uM; assay type: functional; conditions: read-out: Activity
In short: (§2)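 NCI 60 cell line panel, single-dose screen (10^-5 M) run by the developmental therapeutics program protocol. Results are given as growth percent of treated cells relative to untreated control cells for each line.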

[5] = system: SW-620; assay: Antiproliferative activity against human SW620 cells assessed as cell growth at 10 uM; assay type: functional; conditions: read-out: Activity
In short: (§3)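 NCI 60 cell line panel, single dose (10^-5 M), run per the Developmental Therapeutics Program protocol (one dose mean graph). Each result is the growth percentage of treated cells relative to untreated control cells.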

[6] = system: MCF7; assay: Antiproliferative activity against human MCF7 cells assessed as cell growth at 10 uM; assay type: functional; conditions: read-out: Activity; in short: as §2
[7] = system: MDA-MB-468; assay: Antiproliferative activity against human MDA-MB-468 cells assessed as cell growth at 10 uM; assay type: functional; conditions: read-out: Activity; in short: as §2
[8] = system: SK-OV-3; assay: Antiproliferative activity against human SKOV3 cells assessed as cell growth at 10 uM; assay type: functional; conditions: read-out: Activity; in short: as §2
[9] = system: MOLT-4; assay: Antiproliferative activity against human MOLT4 cells assessed as cell growth at 10 uM; assay type: functional; conditions: read-out: Activity; in short: as §2
[10] = system: UACC-62; assay: Antiproliferative activity against human UACC62 cells assessed as cell growth at 10 uM; assay type: functional; conditions: read-out: Activity; in short: as §3
[11] = system: DU-145; assay: Antiproliferative activity against human DU145 cells assessed as cell growth at 10 uM; assay type: functional; conditions: read-out: Activity; in short: as §2
[12] = system: SF-539; assay: Antiproliferative activity against human SF539 cells assessed as cell growth at 10 uM; assay type: functional; conditions: read-out: Activity; in short: as §2
[13] = system: K562; assay: Growth inhibition of human K562 cells; assay type: functional; in short: as §1
[14] = system: MOLT-4; assay: Growth inhibition of human MOLT4 cells; assay type: functional; in short: as §1
[15] = system: A549; assay: Growth inhibition of human A549 cells; assay type: functional; in short: as §1
[16] = system: HOP-92; assay: Growth inhibition of human HOP92 cells; assay type: functional; in short: as §1
[17] = system: NCI-H226; assay: Growth inhibition of human NCI-H226 cells; assay type: functional; in short: as §1
[18] = system: NCI-H522; assay: Growth inhibition of human NCI-H522 cells; assay type: functional; in short: as §1
[19] = system: COLO 205; assay: Growth inhibition of human COLO205 cells; assay type: functional; in short: as §1
[20] = system: HCT-15; assay: Growth inhibition of human HCT15 cells; assay type: functional; in short: as §1
[21] = system: SF-268; assay: Growth inhibition of human SF268 cells; assay type: functional
In short: (§4)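 Assayed in the NCI 60 human cancer cell line panel under the Developmental Therapeutics Program protocol. For each line, dose–response curves were plotted against log10 drug concentration. In the one-dose screen at 10^-5 M, growth was given as percent of untreated control cells, and mean graph midpoint values were averaged.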

[22] = system: SF-295; assay: Growth inhibition of human SF295 cells; assay type: functional; in short: as §4
[23] = system: SNB-19; assay: Growth inhibition of human SNB19 cells; assay type: functional; in short: as §4
[24] = system: U-251; assay: Growth inhibition of human U251 cells; assay type: functional; in short: as §4
[25] = system: SK-MEL-28; assay: Growth inhibition of human SK-MEL-28 cells; assay type: functional; in short: as §4
[26] = system: UACC-257; assay: Growth inhibition of human UACC257 cells; assay type: functional; in short: as §4
[27] = system: UACC-62; assay: Growth inhibition of human UACC62 cells; assay type: functional; in short: as §4
[28] = system: OVCAR-3; assay: Growth inhibition of human OVCAR-3 cells; assay type: functional; in short: as §1
[29] = system: OVCAR-5; assay: Growth inhibition of human OVCAR5 cells; assay type: functional; in short: as §1
[30] = system: OVCAR-8; assay: Growth inhibition of human OVCAR8 cells; assay type: functional; in short: as §1
[31] = system: SK-OV-3; assay: Growth inhibition of human SKOV3 cells; assay type: functional; in short: as §4
[32] = system: A498; assay: Growth inhibition of human A498 cells; assay type: functional; in short: as §1
[33] = system: SN12C; assay: Growth inhibition of human SN12C cells; assay type: functional; in short: as §4
[34] = system: MCF7; assay: Growth inhibition of human MCF7 cells; assay type: functional; in short: as §1
[35] = system: NCI-H226; assay: Antiproliferative activity against human NCI-H226 cells assessed as cell growth at 10 uM; assay type: functional; conditions: read-out: Activity; in short: as §2
[36] = system: HCT-15; assay: Antiproliferative activity against human HCT15 cells assessed as cell growth at 10 uM; assay type: functional; conditions: read-out: Activity; in short: as §2
[37] = system: HT-29; assay: Antiproliferative activity against human HT-29 cells assessed as cell growth at 10 uM; assay type: functional; conditions: read-out: Activity; in short: as §2
[38] = system: KM12; assay: Antiproliferative activity against human KM12 cells assessed as cell growth at 10 uM; assay type: functional; conditions: read-out: Activity; in short: as §2
[39] = molecular target: Telomerase reverse transcriptase (Homo sapiens) (UniProt O14746); assay: Inhibition of TERT in human H1299 cells assessed as residual transcriptional activity at 1 uM after 24 hrs by SEAP reporter gene assay; values are per cent of control
[40] = molecular target: Telomerase reverse transcriptase (Homo sapiens) (UniProt O14746); assay: Inhibition of TERT in human H1299 cells assessed as residual transcriptional activity at 100 uM after 24 hrs by SEAP reporter gene assay; values are per cent of control
[41] = read-out: LC50 (the source's name)

Chain of Telomerase reverse transcriptase (Homo sapiens) (O14746 whole entry): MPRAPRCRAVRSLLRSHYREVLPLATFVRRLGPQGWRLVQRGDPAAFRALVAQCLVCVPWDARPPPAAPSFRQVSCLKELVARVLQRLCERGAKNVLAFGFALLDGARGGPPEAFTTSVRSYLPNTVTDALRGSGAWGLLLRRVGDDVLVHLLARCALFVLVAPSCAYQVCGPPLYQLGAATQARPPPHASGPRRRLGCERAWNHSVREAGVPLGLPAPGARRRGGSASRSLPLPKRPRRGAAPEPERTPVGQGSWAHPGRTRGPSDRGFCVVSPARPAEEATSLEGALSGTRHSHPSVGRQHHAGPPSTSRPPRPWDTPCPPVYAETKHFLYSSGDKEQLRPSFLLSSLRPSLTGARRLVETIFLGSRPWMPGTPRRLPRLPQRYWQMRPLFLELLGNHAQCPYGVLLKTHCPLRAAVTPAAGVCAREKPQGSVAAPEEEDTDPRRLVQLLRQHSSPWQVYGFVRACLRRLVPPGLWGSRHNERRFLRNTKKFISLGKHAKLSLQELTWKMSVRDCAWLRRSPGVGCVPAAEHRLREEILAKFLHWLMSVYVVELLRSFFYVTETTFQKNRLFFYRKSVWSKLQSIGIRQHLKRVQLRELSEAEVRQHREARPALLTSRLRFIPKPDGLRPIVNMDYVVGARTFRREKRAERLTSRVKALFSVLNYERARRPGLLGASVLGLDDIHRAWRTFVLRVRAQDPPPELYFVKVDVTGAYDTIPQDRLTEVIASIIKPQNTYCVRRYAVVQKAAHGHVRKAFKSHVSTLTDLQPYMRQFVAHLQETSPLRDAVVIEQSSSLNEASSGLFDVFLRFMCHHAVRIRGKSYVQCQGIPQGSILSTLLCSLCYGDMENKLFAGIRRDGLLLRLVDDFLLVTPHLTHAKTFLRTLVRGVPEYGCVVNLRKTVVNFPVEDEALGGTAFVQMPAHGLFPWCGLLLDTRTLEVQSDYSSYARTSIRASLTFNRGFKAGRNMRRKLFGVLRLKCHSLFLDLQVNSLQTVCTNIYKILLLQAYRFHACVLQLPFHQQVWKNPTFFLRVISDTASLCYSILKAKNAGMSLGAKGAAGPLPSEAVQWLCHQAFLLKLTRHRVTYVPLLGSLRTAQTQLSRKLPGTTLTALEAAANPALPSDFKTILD

O=C1c2ccccc2C(=O)c2c1ccc1nccnc21
GI50 [1]: 19.1 µM
LC50 (concentration killing 50% of cells) [1]: > 100 µM
TGI [1]: > 100 µM
GI50 [2]: 14.1 µM
LC50 [2]: > 100 µM
TGI [2]: 91.4 µM
inhibition [3]: inactive
growth at 10 µM [4]: 82.6%
growth at 10 µM [5]: 39.2%
growth at 10 µM [6]: 39.7%
growth at 10 µM [7]: 75.3%
growth at 10 µM [8]: 78.2%
growth at 10 µM [9]: 22.9%
growth at 10 µM [10]: 90.5%
growth at 10 µM [11]: 93.3%
growth at 10 µM [12]: 40.7%
GI50 [13]: 0.07 µM
LC50 [13]: > 100 µM
TGI [13]: > 100 µM
GI50 [14]: 3.65 µM
TGI [14]: > 100 µM
CC50 [14, 41]: > 100 µM
GI50 [15]: 4.53 µM
TGI [15]: > 100 µM
CC50 [15, 41]: > 100 µM
GI50 [16]: 22.5 µM
TGI [16]: > 100 µM
CC50 [16, 41]: > 100 µM
GI50 [17]: 16.6 µM
TGI [17]: 95.2 µM
CC50 [17, 41]: > 100 µM
GI50 [18]: 4.64 µM
TGI [18]: 32.5 µM
CC50 [18, 41]: > 100 µM
GI50 [19]: 3.4 µM
TGI [19]: 28.4 µM
CC50 [19, 41]: > 100 µM
GI50 [20]: 4.63 µM
TGI [20]: 84.3 µM
CC50 [20, 41]: > 100 µM
GI50 [21]: 4.98 µM
TGI [21]: > 100 µM
CC50 [21, 41]: > 100 µM
GI50 [22]: 4.35 µM
TGI [22]: 32.3 µM
CC50 [22, 41]: > 100 µM
GI50 [23]: 13.4 µM
TGI [23]: > 100 µM
CC50 [23, 41]: > 100 µM
GI50 [24]: 5.38 µM
TGI [24]: 42.9 µM
CC50 [24, 41]: > 100 µM
GI50 [25]: 21 µM
TGI [25]: 91.1 µM
CC50 [25, 41]: > 100 µM
GI50 [26]: 13 µM
TGI [26]: 68.3 µM
CC50 [26, 41]: > 100 µM
GI50 [27]: 13.3 µM
TGI [27]: 56.1 µM
CC50 [27, 41]: > 100 µM
GI50 [28]: 2.34 µM
TGI [28]: 12.5 µM
CC50 [28, 41]: > 100 µM
GI50 [29]: 29.3 µM
TGI [29]: > 100 µM
CC50 [29, 41]: > 100 µM
GI50 [30]: 5.07 µM
TGI [30]: > 100 µM
CC50 [30, 41]: > 100 µM
GI50 [31]: 6.95 µM
TGI [31]: > 100 µM
CC50 [31, 41]: > 100 µM
GI50 [32]: 9.31 µM
TGI [32]: 50.3 µM
CC50 [32, 41]: > 100 µM
GI50 [33]: 13.2 µM
TGI [33]: 92.7 µM
CC50 [33, 41]: > 100 µM
GI50 [34]: 0.72 µM
TGI [34]: 29.8 µM
CC50 [34, 41]: > 100 µM
growth at 10 µM [35]: 86.7%
growth at 10 µM [36]: 52.1%
growth at 10 µM [37]: 81.9%
growth at 10 µM [38]: 61%
residual activity [39]: 105%
residual activity [40]: 24%
